Our source for the IC50 values is ChEMBL document CHEMBL1156065, “Structure-activity relationship study on alpha1 adrenergic receptor antagonists from beer” (Bioorg Med Chem Lett, 2009).

Experiment [1] concerns the target T1, Alpha-1A adrenergic receptor (Rattus norvegicus, UniProt P43140).
T1 sequence (P43140 whole entry): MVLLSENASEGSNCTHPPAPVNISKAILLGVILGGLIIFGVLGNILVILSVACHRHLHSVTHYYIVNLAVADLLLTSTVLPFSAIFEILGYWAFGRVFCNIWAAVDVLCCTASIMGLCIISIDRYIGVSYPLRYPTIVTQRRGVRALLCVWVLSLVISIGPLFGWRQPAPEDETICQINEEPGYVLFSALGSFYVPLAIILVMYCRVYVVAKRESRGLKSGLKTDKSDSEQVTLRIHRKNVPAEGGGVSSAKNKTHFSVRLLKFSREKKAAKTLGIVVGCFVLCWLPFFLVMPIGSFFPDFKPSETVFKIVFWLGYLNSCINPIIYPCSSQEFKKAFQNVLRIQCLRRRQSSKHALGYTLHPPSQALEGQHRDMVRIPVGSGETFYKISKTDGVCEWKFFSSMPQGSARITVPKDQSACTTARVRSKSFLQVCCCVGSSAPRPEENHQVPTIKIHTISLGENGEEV
In words: Antagonist activity at rat alpha1A adrenoceptor assessed as inhibition of phenylephrine-induced contraction of caudal artery. The format is functional, tissue-based. The gist of the method:
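Isometric tension at 1 g resting load, equilibrated 30 to 60 min with repeated washes. Contraction induced by submaximal phenylephrine. After the response stabilized, test sample was added at increasing concentrations, up to 15 min per concentration or until the response was stable.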

In experiment [2] the target is T1, Alpha-1A adrenergic receptor. In words: Displacement of [3H]prazosin from rat salivary gland alpha1A adrenoceptor. The gist of the method:
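Rat salivary gland homogenate incubated with test samples and 0.06 nM [3H]-prazosin at 22 °C for 60 min. Stopped by vacuum filtration through glass-fiber filters, washed with 50 mM Tris–HCl, counted by liquid scintillation. Nonspecific binding defined with phentolamine and subtracted from total binding. IC50 taken as the concentration inhibiting specific binding by 50%.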

Turning to `COC(=O)[C@@H]1c2cc(/C=C/C(=O)NCCCCNC(=N)N)ccc2O[C@H]1c1ccc(O)cc1`, the IC50 in experiment [1] worked out at 9.72 µM; in experiment [2], 0.56 µM.

With `N=C(N)NCCCCNC(=O)/C=C/c1ccc2c(c1)[C@@H](C(=O)NCCCCNC(=N)N)[C@H](c1ccc(O)cc1)O2`, the IC50 was determined as 14.3 µM in experiment [1] and 0.29 µM in experiment [2].

Turning to `COC(=O)[C@H]1c2cc(/C=C/C(=O)NCCCCNC(=N)N)ccc2O[C@@H]1c1ccc(O)cc1`, the results for the IC50 in experiment [1] and in experiment [2] were 42.2 µM and 2.16 µM, respectively.

For the compound `N=C(N)NCCCCNC(=O)[C@@H]1c2cc(/C=C/C(=O)O)ccc2O[C@H]1c1ccc(O)cc1`, the IC50 in experiment [1] and in experiment [2] was more than 100 µM each time.

Take `N=C(N)NCCCCNC(=O)/C=C/c1ccc2c(c1)[C@@H](C(=O)NCCCCNC(=N)N)[C@@H](c1ccc(O)cc1)O2`: the IC50 stood at 17.7 µM in experiment [1] and 2.44 µM in experiment [2].

For the compound `N=C(N)NCCCCNC(=O)/C=C/c1ccc(O)cc1`, the figures for the IC50 in experiment [1] and in experiment [2] were more than 100 µM and 57.6 µM, respectively.

Consider `N=C(N)NCCCCNC(=O)[C@H]1c2cc(/C=C/C(=O)O)ccc2O[C@@H]1c1ccc(O)cc1`, for which the IC50 in experiment [1] and in experiment [2] was more than 100 µM in each case.

With `N=C(N)NCCCCNC(=O)/C=C/c1ccc2c(c1)[C@H](C(=O)NCCCCNC(=N)N)[C@H](c1ccc(O)cc1)O2` [APERIDINE], the IC50 in experiment [1] came to 4.9 µM; in experiment [2] it was 0.42 µM.

With `N=C(N)NCCCCNC(=O)/C=C/c1ccc2c(c1)[C@H](C(=O)NCCCCNC(=N)N)[C@@H](c1ccc(O)cc1)O2` [HORDATINE A], the IC50 in experiment [1] worked out at 19.3 µM; in experiment [2] it was 0.31 µM.
